Measurements reported in ChEMBL document CHEMBL1212799 (2010).
In brackets after ≈: the same amount, converted by molar mass.

Columns and labels:
Type in all cases: functional
[1] = system: Klebsiella pneumoniae; assay: fT>MIC in Klebsiella pneumoniae isolate 357 at 2 gram for every 8 hrs administered as 3 hrs infusion over 24 hrs in in vitro pharmcodynamic model
How it was run: (§1)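 Samples assayed by HPLC (linear 0.25–40 µg/ml). Time free drug stayed above the modal triplicate broth-microdilution MIC (CLSI) calculated for each 8-h interval.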

[2] = system: Klebsiella pneumoniae; assay: fT>MIC in Klebsiella pneumoniae isolate 354 at 2 gram for every 8 hrs administered as 3 hrs infusion measured over 0-8 hrs in in vitro pharmcodynamic model; how it was run: as §1
[3] = system: Pseudomonas aeruginosa; assay: fT>MIC in Pseudomonas aeruginosa isolate 896 at 2 gram for every 8 hrs administered as 3 hrs infusion measured over 8-16 hrs in in vitro pharmcodynamic model
[4] = system: Klebsiella pneumoniae; assay: fT>MIC in Klebsiella pneumoniae isolate 375 at 2 gram for every 8 hrs administered as 3 hrs infusion measured over 0-8 hrs in in vitro pharmcodynamic model
[5] = system: Klebsiella pneumoniae; assay: fT>MIC in Klebsiella pneumoniae isolate 360 at 2 gram for every 8 hrs administered as 3 hrs infusion over 24 hrs in in vitro pharmcodynamic model; how it was run: as §1
[6] = system: Pseudomonas aeruginosa; assay: fT>MIC in Pseudomonas aeruginosa isolate 1038 at 2 gram for every 8 hrs administered as 3 hrs infusion measured over 16-24 hrs in in vitro pharmcodynamic model
[7] = system: Klebsiella pneumoniae; assay: fT>MIC in Klebsiella pneumoniae isolate 354 at 2 gram for every 8 hrs administered as 3 hrs infusion over 24 hrs in in vitro pharmcodynamic model; how it was run: as §1
[8] = system: Klebsiella pneumoniae; assay: fT>MIC in Klebsiella pneumoniae isolate 328A at 2 gram for every 8 hrs administered as 3 hrs infusion over 24 hrs in in vitro pharmcodynamic model; how it was run: as §1
[9] = system: Klebsiella pneumoniae; assay: Antibacterial activity against Klebsiella pneumoniae isolate 361 assessed as reduction of bacterial count at 64 ug/ml within 6 hrs in vitro pharmacodynamic model
[10] = system: Klebsiella pneumoniae; assay: Antibacterial activity against Klebsiella pneumoniae isolate 368 in vitro pharmacodynamic model
How it was run: (§2)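 Simulated peak 38.4 µg/ml, trough 3.04 µg/ml. CAMHB at 37°C, 10^6 CFU/ml from overnight culture, drug started at 0.5 h. Two treated models plus one growth control. Change in log10 CFU/ml over 24 h on blood agar. Detection limit 10^1 CFU/ml.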

[11] = system: Klebsiella pneumoniae; assay: fT>MIC in Klebsiella pneumoniae isolate 368 at 2 gram for every 8 hrs administered as 3 hrs infusion measured over 8-16 hrs in in vitro pharmcodynamic model
[12] = system: Klebsiella pneumoniae; assay: fT>MIC in Klebsiella pneumoniae isolate 377 at 2 gram for every 8 hrs administered as 3 hrs infusion measured over 0-8 hrs in in vitro pharmcodynamic model
[13] = system: Klebsiella pneumoniae; assay: fT>MIC in Klebsiella pneumoniae isolate 351 at 2 gram for every 8 hrs administered as 3 hrs infusion measured over 16-24 hrs in in vitro pharmcodynamic model; how it was run: as §1
[14] = system: Klebsiella pneumoniae; assay: fT>MIC in Klebsiella pneumoniae isolate 377 at 2 gram for every 8 hrs administered as 3 hrs infusion measured over 16-24 hrs in in vitro pharmcodynamic model
[15] = system: Klebsiella pneumoniae; assay: Antibacterial activity against Klebsiella pneumoniae isolate 375 assessed as reduction of bacterial count at 32 ug/ml within 6 hrs in vitro pharmacodynamic model
[16] = system: Pseudomonas aeruginosa; assay: Antibacterial activity against Pseudomonas aeruginosa isolate 1177 assessed as reduction of bacterial count at 8 ug/ml within 6 hrs in vitro pharmacodynamic model
[17] = system: Klebsiella pneumoniae; assay: fT>MIC in Klebsiella pneumoniae isolate 368 at 2 gram for every 8 hrs administered as 3 hrs infusion over 24 hrs in in vitro pharmcodynamic model
[18] = system: Klebsiella pneumoniae; assay: fT>MIC in Klebsiella pneumoniae isolate 334 at 2 gram for every 8 hrs administered as 3 hrs infusion measured over 8-16 hrs in in vitro pharmcodynamic model; how it was run: as §1
[19] = system: Pseudomonas aeruginosa; assay: fT>MIC in Pseudomonas aeruginosa isolate 1030 at 2 gram for every 8 hrs administered as 3 hrs infusion measured over 8-16 hrs in in vitro pharmcodynamic model
[20] = system: Pseudomonas aeruginosa; assay: Antibacterial activity against Pseudomonas aeruginosa isolate 1177 in vitro pharmacodynamic model; how it was run: as §2
[21] = system: Klebsiella pneumoniae; assay: Antibacterial activity against Klebsiella pneumoniae isolate 328A assessed as reduction of bacterial count at 8 ug/ml within 6 hrs in vitro pharmacodynamic model
[22] = system: Pseudomonas aeruginosa; assay: fT>MIC in Pseudomonas aeruginosa isolate 1177 at 2 gram for every 8 hrs administered as 3 hrs infusion measured over 0-8 hrs in in vitro pharmcodynamic model
[23] = system: Klebsiella pneumoniae; assay: fT>MIC in Klebsiella pneumoniae isolate 357 at 2 gram for every 8 hrs administered as 3 hrs infusion measured over 8-16 hrs in in vitro pharmcodynamic model; how it was run: as §1
[24] = system: Klebsiella pneumoniae; assay: Antibacterial activity against Klebsiella pneumoniae isolate 334 assessed as reduction of bacterial count at 32 ug/ml within 6 hrs in vitro pharmacodynamic model
[25] = system: Klebsiella pneumoniae; assay: Antibacterial activity against Klebsiella pneumoniae isolate 334 in vitro pharmacodynamic model; how it was run: as §2
[26] = system: Klebsiella pneumoniae; assay: Antibacterial activity against Klebsiella pneumoniae isolate 351 in vitro pharmacodynamic model
How it was run: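 Inoculum 10^6 CFU/ml; dosing began 0.5 h after inoculation. Two treated models plus one untreated control per isolate; blood-agar counts; change in log10 CFU/ml over 24 h (detection limit 10^1); drug levels checked by HPLC.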

[27] = system: Klebsiella pneumoniae; assay: fT>MIC in Klebsiella pneumoniae isolate 361 at 2 gram for every 8 hrs administered as 3 hrs infusion measured over 8-16 hrs in in vitro pharmcodynamic model; how it was run: as §1
[28] = system: Klebsiella pneumoniae; assay: Antibacterial activity against Klebsiella pneumoniae isolate 354 assessed as reduction of bacterial count at 8 ug/ml within 6 hrs in vitro pharmacodynamic model
[29] = system: Klebsiella pneumoniae; assay: fT>MIC in Klebsiella pneumoniae isolate 351 at 2 gram for every 8 hrs administered as 3 hrs infusion measured over 8-16 hrs in in vitro pharmcodynamic model; how it was run: as §1
[30] = system: Pseudomonas aeruginosa; assay: Antibacterial activity against Pseudomonas aeruginosa isolate 1038 in vitro pharmacodynamic model; how it was run: as §2
[31] = system: Klebsiella pneumoniae; assay: fT>MIC in Klebsiella pneumoniae isolate 377 at 2 gram for every 8 hrs administered as 3 hrs infusion over 24 hrs in in vitro pharmcodynamic model
[32] = system: Pseudomonas aeruginosa; assay: fT>MIC in Pseudomonas aeruginosa isolate 988 at 2 gram for every 8 hrs administered as 3 hrs infusion measured over 16-24 hrs in in vitro pharmcodynamic model
[33] = system: Klebsiella pneumoniae; assay: fT>MIC in Klebsiella pneumoniae isolate 361 at 2 gram for every 8 hrs administered as 3 hrs infusion measured over 0-8 hrs in in vitro pharmcodynamic model; how it was run: as §1
[34] = system: Klebsiella pneumoniae; assay: Antibacterial activity against Klebsiella pneumoniae isolate 360 assessed as reduction of bacterial count at 16 ug/ml within 6 hrs in vitro pharmacodynamic model
[35] = system: Klebsiella pneumoniae; assay: fT>MIC in Klebsiella pneumoniae isolate 328A at 2 gram for every 8 hrs administered as 3 hrs infusion measured over 8-16 hrs in in vitro pharmcodynamic model; how it was run: as §1
[36] = system: Pseudomonas aeruginosa; assay: fT>MIC in Pseudomonas aeruginosa isolate 1038 at 2 gram for every 8 hrs administered as 3 hrs infusion measured over 0-8 hrs in in vitro pharmcodynamic model
[37] = system: Pseudomonas aeruginosa; assay: fT>MIC in Pseudomonas aeruginosa isolate 896 at 2 gram for every 8 hrs administered as 3 hrs infusion over 24 hrs in in vitro pharmcodynamic model
[38] = system: Pseudomonas aeruginosa; assay: fT>MIC in Pseudomonas aeruginosa isolate 1030 at 2 gram for every 8 hrs administered as 3 hrs infusion measured over 16-24 hrs in in vitro pharmcodynamic model
[39] = system: Pseudomonas aeruginosa; assay: Antibacterial activity against Pseudomonas aeruginosa isolate 1030 assessed as reduction of bacterial count at 8 ug/ml within 6 hrs in vitro pharmacodynamic model

C[C@@H](O)[C@H]1C(=O)N2C(C(=O)O)=C(S[C@@H]3CN[C@H](C(=O)N(C)C)C3)[C@H](C)[C@H]12 [MEROPENEM]
fT>MIC [1]: 47% | fT>MIC [2]: 68% | fT>MIC [3]: 63% | fT>MIC [4]: 0% | fT>MIC [5]: 47% | fT>MIC [6]: 82% | fT>MIC [7]: 69% | fT>MIC [8]: 69% | log10cfu [9]: >3 | MIC [10]: 32 mg/L (≈ 83.4 µM) | fT>MIC [11]: 0% | fT>MIC [12]: 100% | fT>MIC [13]: 50% | fT>MIC [14]: 100% | log10cfu [15]: >3 | log10cfu [16]: >=3 | fT>MIC [17]: 16% | fT>MIC [18]: 0% | fT>MIC [19]: 78% | MIC [20]: 8 mg/L (≈ 20.9 µM) | log10cfu [21]: >3 | fT>MIC [22]: 75% | fT>MIC [23]: 0% | log10cfu [24]: >3 | MIC [25]: 32 mg/L (≈ 83.4 µM) | MIC [26]: 8 mg/L (≈ 20.9 µM) | fT>MIC [27]: 0% | log10cfu [28]: >3 | fT>MIC [29]: 62% | MIC [30]: 8 mg/L (≈ 20.9 µM) | fT>MIC [31]: 100% | fT>MIC [32]: 38% | fT>MIC [33]: 0% | log10cfu [34]: >3 | fT>MIC [35]: 72% | fT>MIC [36]: 94% | fT>MIC [37]: 47% | fT>MIC [38]: 78% | log10cfu [39]: >=3
